Compound activity: PubChem, several laboratories
Hits are enriched below; roughly 9.2% of the tested compounds scored in any of these assays.
PTEN del growth: growth suppressors of cells with PTEN tumor suppressor deletion | HCT116 PTEN-null viability, CellTiter-Glo, 60 h; active compounds read low | viability, % at 10 µM | hit rate 1.2% among 140,000;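 active = viability at or below a set limit, 4 SD under the median of all tested compounds, cut at about 3.7% in these data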;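 also: PTEN knockout HCT116 line with beta catenin targeted HCT116 as companion control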
HCT116 bCat-KO: beta-catenin-lacking colon tumor cell growth suppression | HCT116 beta-catenin knockout viability, CellTiter-Glo, 60 h; active compounds read low | viability, % at 10 µM | hit rate 1.5% among 140,000;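 active = viability at or under a set limit, the compound median less 4 SD, cut at about 6% in these data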
Lmaj promast: Leishmania major promastigote growth inhibition | Leishmania major promastigotes, resazurin fluorescence viability | inhibition, % at 10 µM | hit rate 9% among 200,000; in the data active = inhibition above about 50%;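 also: promastigotes grown with compound for 44 hours at 28 °C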
Dynein transport: blocks dynein driven cargo transport along microtubules | z-score, hits read low | AID 1381 | hit rate 0.47% among 220,000 | 3617.4 mouse cells, GR-EGFP nuclear translocation imaging; test concentration mostly 20 µM; stimulated with dexamethasone, 1 µM; active compounds read low;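 active = plate z-score of nuclear minus cytoplasmic receptor signal below a set negative limit, without overly bright fluorescence or cell loss, cut at about -3.5 in these data, passing the limit was not always enough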;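 also: z-score of nuclear minus cytoplasmic ring GR-EGFP intensity difference per well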
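Buffer or medium – tet-free medium with charcoal-stripped serum · Signal – automated 10x imaging of fixed Hoechst-stained cells · Also added – dexamethasone agonist, 1.0 µM final, for 30 min · Incubation – induction 48 h, compound 1 h, agonist 30 min · Read-out – GR-EGFP nuclear translocation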
Autophagy HCS: alters autophagy in cells; MEF GFP-LC3 puncta imaging; test concentration mostly 10 µM; calls only at 10 µM (by protocol); hit rate 0.98% among 190,000; AID 463193;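 active = percentage of spot-positive cells more than 3 SD above its plate mean, without a fluorescence outlier flag or 80% toxicity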
Hits are given with their value; i = inactive; nt = no result shown; + = active, no number.

SMILES	PTEN del growth	HCT116 bCat-KO	Lmaj promast	Dynein transport	Autophagy HCS
CCNc1nc(C(=O)O)nc(N2CCOCC2)n1	nt	nt	i	i	i
O=C(O)C1CSC(c2ccccc2Cl)N1C(=O)c1ccc(Cl)cc1 (centres undefined)	i	i	i	i	i
CC1(C)CC(=O)c2sc(NC(=O)c3ccccc3)nc2C1	nt	nt	i	i	i
O=C(CN1CCCCC1)Nc1ccccc1	i	i	i	i	i
C=CCc1cc(Cl)ccc1OCCNCCN1CCOCC1	nt	nt	95.0	i	i
CCOc1ccc(S(=O)(=O)Nc2nc3ccccc3nc2N2CCN(C)CC2)cc1	i	i	100	i	i
CCOC(=O)c1[nH]c2cc(OC)c(OC)cc2c1NC(=O)c1ccc2c(c1)OCO2	i	i	i	i	i
Cc1ccc(C)c(NC(NC(=O)c2ccccn2)C(Cl)(Cl)Cl)c1 (centres undefined)	nt	nt	i	i	i
c1ccc(Cc2noc(CN3CCN(C4CCc5ccccc5C4)CC3)n2)cc1 (centres undefined)	nt	nt	87.2	i	i
c1ccc2c(N3CCOCC3)nc(N3CCOCC3)nc2c1	i	i	i	i	i
CCN1C(=O)/C(=C\C(=O)c2cccs2)c2cc(Br)ccc21	nt	nt	100	i	i
COc1cc(CCN2C(=O)N[C@@H](CCc3ccccc3)C(C(C)=O)=C2C)cc(OC)c1OC	i	i	i	i	i
Cc1cccc(OCc2nnc3n2CCCCC3)c1	i	i	i	i	i
CCN(CC)CCSc1nc(O)c(-c2ccccc2)c(=O)n1-c1ccccc1	nt	nt	i	i	i
O=C(NCc1ccc(Cl)cc1)c1cccc(NC(=O)c2ccccc2)c1	i	i	54.6	i	i
COc1ccc(S(=O)(=O)c2nnn(-c3cccc(Cl)c3)c2N)cc1	nt	nt	i	i	i
CC(=O)Nc1ccc(C(=O)NCC(=O)OCc2ccccc2F)cc1	nt	nt	i	i	i
Cc1cc(C(=O)N/N=C/c2ccc3c(c2)OCO3)c(C)n1-c1ccc(F)cc1	nt	nt	i	i	i
COCCOCCn1c(CCCO)nc2ccccc21	i	i	i	i	i
CCN1CCN(C(=S)Nc2ccc(Cl)cc2Cl)CC1	i	i	i	i	i
CC(=O)NC/C(C)=N\Nc1ccc([N+](=O)[O-])cc1	nt	nt	62.7	i	i
COc1ccc(N2CCN(C(=O)c3cccc(Br)c3)CC2)c([N+](=O)[O-])c1	nt	nt	i	i	i
N#CCN1CCC(c2cc(-c3ccco3)n[nH]2)CC1	nt	nt	i	i	i
Cc1onc(-c2c(F)cccc2Cl)c1C(=O)ONC(=O)c1ccccc1	nt	nt	nt	i	nt
CN(C)C(=O)N1CCCC(C(=O)NCc2ccc(F)cc2Cl)C1 (centres undefined)	i	i	i	i	i
SMILES	PTEN del growth	HCT116 bCat-KO	Lmaj promast	Dynein transport	Autophagy HCS
COCCN(Cc1cc2c(C)cc(C)cc2nc1Cl)C(=O)c1ccccc1F	nt	nt	i	i	i
O=C(CCSc1nc2ccccc2s1)N/N=C/c1c(O)ccc2ccccc12	3.2	4.6	58.1	i	i
O=C(COC(=O)Cn1cnc2ccccc2c1=O)Nc1ccccc1Sc1ccc(Cl)cc1	i	i	68.8	i	i
CC1CCN(c2nc(/C=C/c3ccccc3)nc3ccccc23)CC1	i	i	63	i	i
Cc1ccccc1-n1c(SCc2csc(Nc3ccccc3)n2)nnc1-c1cccnc1	i	i	64.7	i	i
CC(Sc1ccccc1)C(=O)Nc1ccccc1C(=O)N1CCOCC1 (centres undefined)	i	i	i	i	i
O=S(=O)(Cc1ccccc1)N1CCC(N2CCN(c3ccccc3)CC2)CC1	i	i	98.0	i	i
O=C(Nc1nccs1)c1cc2c(s1)-c1ccccc1OC2	i	i	i	i	i
CC(=O)OCC(=O)[C@H]1CC[C@H]2[C@@H]3CCC4=CC(=O)CC[C@]4(C)[C@H]3CC[C@]12C	i	i	100	i	i
Oc1ccc2ccccc2c1/C=N/Nc1nnc(-c2ncc[nH]2)c2ccccc12	2.1	4.9	100	i	i
Cc1ccccc1NS(=O)(=O)c1cc(S(C)(=O)=O)ccc1C	i	i	54.1	i	i
CC(NC(=O)C(C)N1C(=O)C2C3CC(C(Br)C3Br)C2C1=O)c1ccccc1 (centres undefined)	i	i	82	i	i
Cn1c(Sc2ccc([N+](=O)[O-])cc2C(F)(F)F)nnc1-c1ccccc1	i	i	61.7	i	i
Cc1c(C(=O)OCC(=O)Nc2ccc3c(c2)OCO3)cccc1[N+](=O)[O-]	i	i	i	i	i
O=C1CN(C(=O)c2ccc(Br)o2)C(c2ccc(F)cc2)c2cc(F)ccc2N1 (centres undefined)	i	i	95.2	i	i
Cc1ccc(O)c(/C=N/NC(=O)c2[nH]ncc2Br)c1	i	i	97.5	i	i
O=[N+]([O-])c1ccc(COc2ccc(-c3[nH]ncc3-c3ccc(Cl)cc3)c(O)c2)cc1	i	i	73	i	i
CC(C)(C)OC(=O)NCCc1nnc(SCC(=O)Nc2ccc(Br)cc2)o1	nt	nt	nt	i	nt
Cc1ccc(S(=O)(=O)/N=C(/c2ccccc2)N2CCOCC2)c(C)c1	nt	nt	i	i	i
O=C(CCN1C(=O)C2CCCCC2C1=O)Nc1ccc(F)c(F)c1F (centres undefined)	nt	nt	i	i	+
C=CCNCCOc1ccccc1-c1ccccc1	i	i	i	i	i
Cc1cccc2cc(C(c3nnnn3CC3CCCO3)N3CCc4ccccc4C3)c(=O)[nH]c12 (centres undefined)	i	i	i	i	i
CCOC(=O)C1CCN(c2c(C(=O)c3ccccc3)cnc3ccc(CC)cc23)CC1	nt	nt	54.7	i	i
C=CCOc1ccc(C2C(C(=O)c3ccco3)=C(O)C(=O)N2c2nnc(C)s2)cc1 (centres undefined)	nt	nt	i	i	i
O=C(Nc1ccc2nc3n(c(=O)c2c1)CCCC3)c1cc([N+](=O)[O-])ccc1F	i	2.5	100	i	i
Cc1ccc(-n2c(=O)c3ccccc3n(CC(=O)C(C)(C)C)c2=O)cc1	nt	nt	i	i	i
CC(=O)Nc1ccc(Oc2cc(NC(C)=O)cc([N+](=O)[O-])c2)cc1	nt	nt	i	i	i
O=C(N/N=C/c1c(O)ccc2ccccc12)c1cccc(C(F)(F)F)c1	i	i	97.4	i	i
O=C(c1ccc(-c2ccc([N+](=O)[O-])cc2)o1)N1CCCCC1	i	i	99.6	i	i
Cn1c(CN2CCCCC2)nc2cc(NC(=O)c3cccc(Br)c3)ccc21	i	i	98	i	i
